Test results: ChEMBL document CHEMBL1122494, “New selenium-75 labeled radiopharmaceuticals: selenonium analogues of dopamine” (J Med Chem, 1983)

Legend:
Format in all cases: ADME, organism-based
Rattus norvegicus [1] = assay: Distribution of Se-75 activity in Lung of female Sprague-Dawley Rat 5 min after iv administration of compound; settings: in vivo
Summary of the method: (§1)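 Female Sprague-Dawley rats (100-300 g), five per group, got [75Se]selenonium salt in 0.2 mL saline (5-6 μCi) by lateral tail vein. They were killed by cardioectomy under chloroform anesthesia at the stated time. A sample of the large organ was weighed and gamma counted, and counts were converted to % injected dose/g. Values are mean and SEM of five.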

Rattus norvegicus [2] = assay: Distribution of Se-75 activity in Lung of female Sprague-Dawley Rat 60 min after iv administration of compound; settings: in vivo, 1 h; summary of the method: as §1
Rattus norvegicus [3] = assay: Distribution of Se-75 activity in blood of female Sprague-Dawley Rat 15 min after iv administration of compound; settings: in vivo, 0.25 h
Summary of the method: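 Tail-vein injection of 5-6 μCi [75Se]selenonium salt in 0.2 mL saline into female Sprague-Dawley rats (100-300 g), five per group. Rats were killed by cardioectomy under chloroform anesthesia at the time point. Radioactivity was gamma counted and expressed as % injected dose/g, mean and SEM of five.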

Rattus norvegicus [4] = assay: Distribution of Se-75 activity in blood of female Sprague-Dawley Rat 240 min after iv administration of compound; settings: in vivo, 4 h
Summary of the method: (§2)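 Female Sprague-Dawley rats (100-300 g) got 5-6 μCi of [75Se]selenonium salt in 0.2 mL saline via lateral tail vein. Groups of five were anesthetized with chloroform at set times and killed by cardioectomy. Tissues were rinsed, blotted and weighed, then gamma-counted. Values are % injected dose per gram, mean and SEM of five.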

Rattus norvegicus [5] = assay: Distribution of Se-75 activity in blood of female Sprague-Dawley Rat 30 min after iv administration of compound; settings: in vivo, 0.5 h; summary of the method: as §2
Rattus norvegicus [6] = assay: Distribution of Se-75 activity in blood of female Sprague-Dawley Rat 60 min after iv administration of compound; settings: in vivo, 1 h; summary of the method: as §2
Rattus norvegicus [7] = assay: Distribution of Se-75 activity in Adrenal of female Sprague-Dawley Rat 15 after iv administration of compound; settings: in vivo
Summary of the method: (§3)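 Female Sprague-Dawley rats (100-300 g), five per group, got [75Se]selenonium salt by lateral tail vein: 0.2 mL saline with 5-6 μCi. Groups were killed by cardioectomy under chloroform anesthesia at the set times. The organ was taken intact, rinsed with saline, blotted, weighed and gamma counted. Values are % injected dose/g, mean and SEM of five.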

Rattus norvegicus [8] = assay: Distribution of Se-75 activity in Adrenal of female Sprague-Dawley Rat 30 min after iv administration of compound; settings: in vivo, 0.5 h; summary of the method: as §3
Rattus norvegicus [9] = assay: Distribution of Se-75 activity in Adrenal of female Sprague-Dawley Rat 5 min after iv administration of compound; settings: in vivo; summary of the method: as §3
Rattus norvegicus [10] = assay: Distribution of Se-75 activity in Adrenal of female Sprague-Dawley Rat 60 min after iv administration of compound; settings: in vivo, 1 h; summary of the method: as §3
Rattus norvegicus [11] = assay: Distribution of Se-75 activity in Brain of female Sprague-Dawley Rat 15 min after iv administration of compound; settings: in vivo, 0.25 h
Rattus norvegicus [12] = assay: Distribution of Se-75 activity in Brain of female Sprague-Dawley Rat 30 min after iv administration of compound; settings: in vivo, 0.5 h
Rattus norvegicus [13] = assay: Distribution of Se-75 activity in Heart of female Sprague-Dawley Rat 30 min after iv administration of compound; settings: in vivo, 0.5 h; summary of the method: as §3
Rattus norvegicus [14] = assay: Distribution of Se-75 activity in Kidney of female Sprague-Dawley Rat 15 min after iv administration of compound; settings: in vivo, 0.25 h; summary of the method: as §3
Rattus norvegicus [15] = assay: Distribution of Se-75 activity in Kidney of female Sprague-Dawley Rat 30 min after iv administration of compound; settings: in vivo, 0.5 h; summary of the method: as §3
Rattus norvegicus [16] = assay: Distribution of Se-75 activity in Kidney of female Sprague-Dawley Rat 5 min after iv administration of compound; settings: in vivo; summary of the method: as §3
Rattus norvegicus [17] = assay: Distribution of Se-75 activity in Kidney of female Sprague-Dawley Rat 60 min after iv administration of compound; settings: in vivo, 1 h; summary of the method: as §3
Rattus norvegicus [18] = assay: Distribution of Se-75 activity in Liver of female Sprague-Dawley Rat 120 min after iv administration of compound; settings: in vivo, 2 h; summary of the method: as §1
Rattus norvegicus [19] = assay: Distribution of Se-75 activity in Liver of female Sprague-Dawley Rat 30 min after iv administration of compound; settings: in vivo, 0.5 h; summary of the method: as §1
Rattus norvegicus [20] = assay: Distribution of Se-75 activity in Lung of female Sprague-Dawley Rat 15 min after iv administration of compound; settings: in vivo, 0.25 h; summary of the method: as §1
Rattus norvegicus [21] = assay: Distribution of Se-75 activity in Lung of female Sprague-Dawley Rat 30 min after iv administration of compound; settings: in vivo, 0.5 h; summary of the method: as §1
Rattus norvegicus [22] = assay: Distribution of Se-75 activity in Heart of female Sprague-Dawley Rat 15 min after iv administration of compound; settings: in vivo, 0.25 h; summary of the method: as §3
Rattus norvegicus [23] = assay: Tissue radioactivity ratio in Heart to Blood 120 min after Intravenous Injection in rats; settings: other tissue, 2 h
Summary of the method: (§4)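 Same rat biodistribution: female Sprague-Dawley rats (100-300 g), 5-6 μCi [75Se]selenonium salt in 0.2 mL saline iv by tail vein, five per time point, killed by cardioectomy under chloroform. Ratios are tissue-to-tissue quotients of gamma-counted % injected dose per gram in each organ (adrenal, heart, kidney, liver, blood).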

Rattus norvegicus [24] = assay: Tissue radioactivity ratio in Heart to Blood 15 min after Intravenous Injection in rats; settings: other tissue, 0.25 h; summary of the method: as §4
Rattus norvegicus [25] = assay: Tissue radioactivity ratio in Heart to Blood 240 min after Intravenous Injection in rats; settings: other tissue, 4 h; summary of the method: as §4
Rattus norvegicus [26] = assay: Tissue radioactivity ratio in Heart to Blood 30 min after Intravenous Injection in rats; settings: other tissue, 0.5 h; summary of the method: as §4
Rattus norvegicus [27] = assay: Tissue radioactivity ratio in Heart to Blood 5 min after Intravenous Injection in rats; settings: other tissue; summary of the method: as §4
Rattus norvegicus [28] = assay: Tissue radioactivity ratio in Heart to Blood 60 min after Intravenous Injection in rats; settings: other tissue, 1 h; summary of the method: as §4
Rattus norvegicus [29] = assay: Tissue radioactivity ratio in adrenal to Kidney 120 min after Intravenous Injection in rats; settings: in vivo, 2 h; summary of the method: as §4
Rattus norvegicus [30] = assay: Tissue radioactivity ratio in adrenal to Kidney 15 min after Intravenous Injection in rats; settings: in vivo, 0.25 h; summary of the method: as §4
Rattus norvegicus [31] = assay: Tissue radioactivity ratio in adrenal to Kidney 240 min after Intravenous Injection in rats; settings: in vivo, 4 h; summary of the method: as §4
Rattus norvegicus [32] = assay: Tissue radioactivity ratio in adrenal to Kidney 30 min after Intravenous Injection in rats; settings: in vivo, 0.5 h; summary of the method: as §4
Rattus norvegicus [33] = assay: Tissue radioactivity ratio in adrenal to Liver 120 min after Intravenous Injection in rats; settings: in vivo, 2 h; summary of the method: as §4
Rattus norvegicus [34] = assay: Tissue radioactivity ratio in adrenal to Liver 15 min after Intravenous Injection in rats; settings: in vivo, 0.25 h; summary of the method: as §4
Rattus norvegicus [35] = assay: Tissue radioactivity ratio in adrenal to Liver 30 min after Intravenous Injection in rats; settings: in vivo, 0.5 h; summary of the method: as §4
Rattus norvegicus [36] = assay: Tissue radioactivity ratio in adrenal to Liver 5 min after Intravenous Injection in rats; settings: in vivo; summary of the method: as §4
Rattus norvegicus [37] = assay: Tissue radioactivity ratio in adrenal to blood 120 min after Intravenous Injection in rats; settings: other tissue, 2 h; summary of the method: as §4
Rattus norvegicus [38] = assay: Tissue radioactivity ratio in adrenal to blood 240 min after Intravenous Injection in rats; settings: other tissue, 4 h; summary of the method: as §4
Rattus norvegicus [39] = assay: Tissue radioactivity ratio in adrenal to blood 30 min after Intravenous Injection in rats; settings: other tissue, 0.5 h; summary of the method: as §4
Rattus norvegicus [40] = assay: Tissue radioactivity ratio in adrenal to blood 5 min after Intravenous Injection in rats; settings: other tissue; summary of the method: as §4
Rattus norvegicus [41] = assay: Tissue radioactivity ratio in adrenal to blood 60 min after Intravenous Injection in rats; settings: other tissue, 1 h; summary of the method: as §4
Rattus norvegicus [42] = assay: Tissue radioactivity ratio in adrenal to Kidney 60 min after Intravenous Injection in rats; settings: in vivo, 1 h; summary of the method: as §4

Compound `C[Se+](C)CCc1ccc(O)c(O)c1.[Cl-]` has a Dose/g (Rattus norvegicus [1]) of 1.25%, a Dose/g (Rattus norvegicus [2]) of 0.58% and a Dose/g (Rattus norvegicus [3]) of 0.3%. The Dose/g (Rattus norvegicus [4]) was 0.05%, the Dose/g (Rattus norvegicus [5]) was 0.28% and the Dose/g (Rattus norvegicus [6]) was 0.18%. It also gave a Dose/g (Rattus norvegicus [7]) of 0.87%, a Dose/g (Rattus norvegicus [8]) of 0.86% and a Dose/g (Rattus norvegicus [9]) of 0.78%. The Dose/g (Rattus norvegicus [10]) was 0.87%, the Dose/g (Rattus norvegicus [11]) was 0.01% and the Dose/g (Rattus norvegicus [12]) was 0.01%. It also gave a Dose/g (Rattus norvegicus [13]) of 1.08%, a Dose/g (Rattus norvegicus [14]) of 1.07% and a Dose/g (Rattus norvegicus [15]) of 1.07%. For the same compound, the Dose/g (Rattus norvegicus [16]) was 2.65%, the Dose/g (Rattus norvegicus [17]) was 0.59% and the Dose/g (Rattus norvegicus [18]) was 0.32%. It also gave a Dose/g (Rattus norvegicus [19]) of 2.73%, a Dose/g (Rattus norvegicus [20]) of 1.14% and a Dose/g (Rattus norvegicus [21]) of 0.83%. The Dose/g (Rattus norvegicus [22]) was 1.58%, the Ratio (Rattus norvegicus [23]) was 2.62 and the Ratio (Rattus norvegicus [24]) was 5.27. For the same compound, the Ratio (Rattus norvegicus [25]) was 3.2, the Ratio (Rattus norvegicus [26]) was 3.86 and the Ratio (Rattus norvegicus [27]) was 6.77. It also gave a Ratio (Rattus norvegicus [28]) of 2.55, a Ratio (Rattus norvegicus [29]) of 2.52 and a Ratio (Rattus norvegicus [30]) of 0.81. The Ratio (Rattus norvegicus [31]) was 3.28, the Ratio (Rattus norvegicus [32]) was 0.81 and the Ratio (Rattus norvegicus [33]) was 2.28. For the same compound, the Ratio (Rattus norvegicus [34]) was 0.43, the Ratio (Rattus norvegicus [35]) was 0.31 and the Ratio (Rattus norvegicus [36]) was 0.42. It also gave a Ratio (Rattus norvegicus [37]) of 9.12, a Ratio (Rattus norvegicus [38]) of 11.8 and a Ratio (Rattus norvegicus [39]) of 3.07. It also gave a Ratio (Rattus norvegicus [40]) of 2.22, a Ratio (Rattus norvegicus [41]) of 4.83 and a Ratio (Rattus norvegicus [42]) of 1.47.

`COc1ccc(CC[Se+](C)C)cc1OC.[I-]` gave a Dose/g (Rattus norvegicus [1]) of 1.44%, a Dose/g (Rattus norvegicus [2]) of 0.38% and a Dose/g (Rattus norvegicus [3]) of 0.26%. For the same compound, the Dose/g (Rattus norvegicus [4]) was 0.03%, the Dose/g (Rattus norvegicus [5]) was 0.22% and the Dose/g (Rattus norvegicus [6]) was 0.12%. It also gave a Dose/g (Rattus norvegicus [7]) of 0.88%, a Dose/g (Rattus norvegicus [8]) of 0.94% and a Dose/g (Rattus norvegicus [9]) of 0.86%. It also gave a Dose/g (Rattus norvegicus [10]) of 0.71%, a Dose/g (Rattus norvegicus [11]) of 0.02% and a Dose/g (Rattus norvegicus [12]) of 0.02%. For the same compound, the Dose/g (Rattus norvegicus [13]) was 0.58%, the Dose/g (Rattus norvegicus [14]) was 1.29% and the Dose/g (Rattus norvegicus [15]) was 0.99%. It also gave a Dose/g (Rattus norvegicus [16]) of 2.73%, a Dose/g (Rattus norvegicus [17]) of 0.53% and a Dose/g (Rattus norvegicus [18]) of 0.29%. The Dose/g (Rattus norvegicus [19]) was 1.75%, the Dose/g (Rattus norvegicus [20]) was 0.097% and the Dose/g (Rattus norvegicus [21]) was 0.75%. For the same compound, the Dose/g (Rattus norvegicus [22]) was 1.16%, the Ratio (Rattus norvegicus [23]) was 2.12 and the Ratio (Rattus norvegicus [24]) was 4.46. It also gave a Ratio (Rattus norvegicus [25]) of 2, a Ratio (Rattus norvegicus [26]) of 2.64 and a Ratio (Rattus norvegicus [27]) of 7. It also gave a Ratio (Rattus norvegicus [28]) of 2.25, a Ratio (Rattus norvegicus [29]) of 2.24 and a Ratio (Rattus norvegicus [30]) of 0.68. The Ratio (Rattus norvegicus [31]) was 4, the Ratio (Rattus norvegicus [32]) was 0.95 and the Ratio (Rattus norvegicus [33]) was 2.55. The Ratio (Rattus norvegicus [34]) was 0.46, the Ratio (Rattus norvegicus [35]) was 0.54 and the Ratio (Rattus norvegicus [36]) was 0.35. It also gave a Ratio (Rattus norvegicus [37]) of 9.25, a Ratio (Rattus norvegicus [38]) of 21.33 and a Ratio (Rattus norvegicus [39]) of 4.27. For the same compound, the Ratio (Rattus norvegicus [40]) was 2.53, the Ratio (Rattus norvegicus [41]) was 5.92 and the Ratio (Rattus norvegicus [42]) was 1.34.
